Assay results from different studies.
Each line is one published result; the experiments were not run side by side. ≈ marks a conversion by molar mass, not a printed value.

SMILES | target or system | test | system | setting | endpoint | value
COc1ccc(CNC[C@](O)(COCc2ccc(OC)cc2)[C@@H]2CC[C@@H](C)C[C@H]2OCc2ccc(OC)cc2)cc1 | A2780 | cell growth or viability, MTT |  | 10 µM, 72 h | inhibition | 98.7%
COc1cccc2c1C(=O)c1c(O)c3c(c(O)c1C2=O)C[C@@](O)(C(=O)CO)C[C@@H]3O[C@H]1C[C@H](N)[C@H](O)[C@H](C)O1 | Caco-2 | cell growth or viability, MTT |  | 100 µg/mL, 48 h, serum-free | viability | 9.8%
Cl.N[C@@H]1CCN(c2cc(C(=O)NCC(=O)O)ccc2NC(=O)c2cc(Br)c(Br)[nH]2)C1 | Klebsiella pneumoniae | microbial growth, broth dilution | ATCC700603 |  | MIC | > 32 µg/mL
C[C@@H]1CC[C@@H]([C@](C)(O)CNCc2cccc(F)c2)[C@H](OCc2ccccc2)C1 | A2780 | cell growth or viability, MTT |  | 10 µM, 72 h | inhibition | 30.6%
C=CC(=O)NC1CCN(c2ncc3ncnc(Nc4ccc(Oc5ccc6c(c5)ncn6C)c(C)c4)c3n2)CC1 | HT-29 | cell growth or viability |  |  | EC50 | 3.82 nM
COc1ccc(COC[C@@](O)(CNCc2ccccc2)[C@@H]2CC[C@@H](C)C[C@H]2OCc2ccc(OC)cc2)cc1 | A2780 | cell growth or viability, MTT |  | 30 µM, 72 h | inhibition | 100%
CO[C@@H]1[C@@H](OC(N)=O)[C@@H](O)[C@H](Oc2ccc3c(O)c(NC(=O)c4ccc(O)c(CC=C(C)C)c4)c(=O)oc3c2C)OC1(C)C | Klebsiella pneumoniae | microbial growth, broth dilution | ATCC10031 |  | MIC | 0.5 µg/mL (≈ 0.816 µM)
C=C(F)C(=O)N1CCN(c2nc(OC[C@@H]3CCCN3C)nc3c2CCN(c2cccc4cccc(Cl)c24)C3)C[C@@H]1CC#N | NCI-H2122 | cell growth or viability, ATP luminescence |  |  | IC50 | 192 nM
NC(=O)c1ccc(Oc2ccc(C(=O)C(Cl)Cl)cc2[N+](=O)[O-])cc1 | NCI-H1650 | cell growth or viability, MTT |  | 2.5 µM | inhibition | 59.3%
Cc1[nH]c(C(=O)Nc2ccc(C(=O)NCC(=O)O)cc2N2CC[C@@H](NC(=O)OC(C)(C)C)C2)c(Cl)c1Cl | Klebsiella pneumoniae | microbial growth, broth dilution | ATCC700603 |  | MIC | > 32 µg/mL
